SMILES strings stand for the structures.

As a reminder, the IC50 is the concentration that inhibits the measured activity by half. Low readings indicate inhibition by little substance, high ones a need for much substance.

urease, sequence (P07374 whole entry, looked up): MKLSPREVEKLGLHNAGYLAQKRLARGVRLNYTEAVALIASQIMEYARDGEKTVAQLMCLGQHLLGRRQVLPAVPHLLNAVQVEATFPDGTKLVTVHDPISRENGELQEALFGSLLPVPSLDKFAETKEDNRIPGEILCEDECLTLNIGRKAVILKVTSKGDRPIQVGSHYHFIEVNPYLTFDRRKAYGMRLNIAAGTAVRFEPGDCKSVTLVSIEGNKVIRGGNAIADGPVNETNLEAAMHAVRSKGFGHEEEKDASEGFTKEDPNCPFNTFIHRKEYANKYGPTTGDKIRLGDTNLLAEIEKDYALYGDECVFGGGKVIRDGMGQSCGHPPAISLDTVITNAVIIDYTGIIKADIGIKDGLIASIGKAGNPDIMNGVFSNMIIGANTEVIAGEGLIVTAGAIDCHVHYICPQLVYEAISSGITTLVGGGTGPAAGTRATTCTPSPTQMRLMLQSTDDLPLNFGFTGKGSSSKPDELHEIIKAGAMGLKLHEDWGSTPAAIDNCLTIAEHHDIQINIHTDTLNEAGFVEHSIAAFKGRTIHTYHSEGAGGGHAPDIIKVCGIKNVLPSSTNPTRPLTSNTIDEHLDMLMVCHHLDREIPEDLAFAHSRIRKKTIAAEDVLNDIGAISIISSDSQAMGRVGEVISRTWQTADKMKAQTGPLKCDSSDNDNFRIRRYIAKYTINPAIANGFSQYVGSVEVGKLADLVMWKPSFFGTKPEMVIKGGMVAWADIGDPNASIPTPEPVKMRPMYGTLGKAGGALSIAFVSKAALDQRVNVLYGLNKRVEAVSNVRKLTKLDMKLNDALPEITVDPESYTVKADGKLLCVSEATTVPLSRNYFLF

The test concerns the target urease (Canavalia ensiformis, UniProt P07374). The experiment in a line: Urease inhibition assay. In kind it is biochemical. In short, it runs like this:
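Test compound was preincubated with urease (enzyme solution 5 U ml−1) in buffer for 10 min at 37 °C. Alkaline and phenolic reagents were then added, and absorbance was read at 625 nm. Thiourea served as the standard inhibitor. Assays were run in triplicate. % inhibition = (A control − A sample)/A control × 100. IC50 was obtained by non-linear regression of % inhibition against concentration.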
For `CC(c1ccc(-c2ccccc2)c(F)c1)c1nnc(-c2cccc3ccccc23)o1` (stereo not drawn) [Compound 5, 2-(1-(2-Fluoro-[1,1′-biphenyl]-4-yl)ethyl)-5-(naphthalen-1-yl)-1,3,4-oxadiazole], the IC50 came out at 39 ± 1.2 µM.
On to `CC(c1ccc(-c2ccccc2)c(F)c1)c1nnc(-c2ccc(O)c(Br)c2)o1` (stereo not drawn) [Compound 28, 2-Bromo-4-(5-(1-(2-fluoro-[1,1′-biphenyl]-4-yl)ethyl)-1,3,4-oxadiazol-2-yl)phenol], for which the IC50 stood at 14 ± 0.3 µM.
The same measure for `COc1ccc(-c2nnc(C(C)c3ccc(-c4ccccc4)c(F)c3)o2)c(OC)c1OC` (stereo not drawn) [Compound 10, 2-(2,3,4-Trimethoxyphenyl)-5-(1-(2-fluoro-[1,1′-biphenyl]-4-yl)ethyl)-1,3,4-oxadiazole]: 20 ± 0.5 µM; for `COc1ccc(-c2nnc(C(C)c3ccc(-c4ccccc4)c(F)c3)o2)c(Cl)c1OC` (stereo not drawn) [Compound 17, 2-(2-Chloro-3,4-dimethoxyphenyl)-5-(1-(2-fluoro-[1,1′-biphenyl]-4-yl)ethyl)-1,3,4-oxadiazole]: 36 ± 1.2 µM.
Compound `CCOc1ccc(-c2nnc(C(C)c3ccc(-c4ccccc4)c(F)c3)o2)c(OC)c1` (stereo not drawn) [Compound 12, 2-(4-Ethoxy-2-methoxyphenyl)-5-(1-(2-fluoro-[1,1′-biphenyl]-4-yl)ethyl)-1,3,4-oxadiazole] had an IC50 of 74 ± 1.3 µM.
The same measure for `COc1cc(-c2nnc(C(C)c3ccc(-c4ccccc4)c(F)c3)o2)cc(OC)c1Br` (stereo not drawn) [Compound 23, 2-(4-Bromo-3,5-dimethoxyphenyl)-5-(1-(2-fluoro-[1,1′-biphenyl]-4-yl)ethyl)-1,3,4-oxadiazole]: 37 ± 1.4 µM.
With `COc1ccc(-c2nnc(C(C)c3ccc(-c4ccccc4)c(F)c3)o2)c(F)c1` (stereo not drawn) [Compound 22, 2-(2-Fluoro-4-methoxyphenyl)-5-(1-(2-fluoro-[1,1′-biphenyl]-4-yl)ethyl)-1,3,4-oxadiazole], the IC50 came out at 31 ± 1.4 µM.
The same measure for `CC(c1ccc(-c2ccccc2)c(F)c1)c1nnc(-c2ccc(Br)cc2)o1` (stereo not drawn) [Compound 21, 2-(4-Bromophenyl)-5-(1-(2-fluoro-[1,1′-biphenyl]-4-yl)ethyl)-1,3,4-oxadiazole]: 13 ± 0.2 µM.
For `CC(c1ccc(-c2ccccc2)c(F)c1)c1nnc(-c2ccc(Br)cc2F)o1` (stereo not drawn) [Compound 24, 2-(4-Bromo-2-fluorophenyl)-5-(1-(2-fluoro-[1,1′-biphenyl]-4-yl)ethyl)-1,3,4-oxadiazole], the IC50 turned out to be 13 ± 0.1 µM.
The same measure for `COc1ccccc1-c1nnc(C(C)c2ccc(-c3ccccc3)c(F)c2)o1` (stereo not drawn) [Compound 20, 2-(1-(2-Fluoro-[1,1′-biphenyl]-4-yl)ethyl)-5-(2-methoxyphenyl)-1,3,4-oxadiazole]: 12 ± 0.9 µM; for `CC(c1ccc(-c2ccccc2)c(F)c1)c1nnc(-c2ccc(O)c(O)c2O)o1` (stereo not drawn) [Compound 6, 4-(5-(1-(2-Fluoro-[1,1′-biphenyl]-4-yl)ethyl)-1,3,4-oxadiazol-2-yl) benzene-1,2,3-triol]: 20 ± 0.5 µM.
For `COc1ccc(Br)cc1-c1nnc(C(C)c2ccc(-c3ccccc3)c(F)c2)o1` (stereo not drawn) [Compound 9, 2-(5-Bromo-2-methoxyphenyl)-5-(1-(2-fluoro-[1,1′-biphenyl]-4-yl)ethyl)-1,3,4-oxadiazole], the 50% inhibitory concentration (IC50) came out at 72 ± 1.2 µM.
The value for `CC(c1ccc(-c2ccccc2)c(F)c1)c1nnc(-c2cccc(O)c2O)o1` (stereo not drawn) [Compound 31, 3-(5-(1-(2-Fluoro-[1,1′-biphenyl]-4-yl)ethyl)-1,3,4-oxadiazol-2-yl)benzene-1,2-diol] was 15 ± 0.3 µM.
In turn, `CC(c1ccc(-c2ccccc2)c(F)c1)c1nnc(-c2ccc(-c3ccccc3)c(F)c2)o1` (stereo not drawn) [Compound 29, 2-(2-Fluoro-[1,1′-biphenyl]-4-yl)-5-(1-(2-fluoro-[1,1′-biphenyl]-4-yl)ethyl)-1,3,4-oxadiazole] showed an IC50 of 41 ± 1.4 µM.
The value for `COc1ccc(OC)c(-c2nnc(C(C)c3ccc(-c4ccccc4)c(F)c3)o2)c1` (stereo not drawn) [Compound 25, 2-(2,5-Dimethoxyphenyl)-5-(1-(2-fluoro-[1,1′-biphenyl]-4-yl)ethyl)-1,3,4-oxadiazole] was 35 ± 1.5 µM.
The compound `CC(c1ccc(-c2ccccc2)c(F)c1)c1nnc(-c2ccccc2[N+](=O)[O-])o1` (stereo not drawn) [Compound 32, 2-(1-(2-Fluoro-[1,1′-biphenyl]-4-yl)ethyl)-5-(2-nitrophenyl)-1,3,4-oxadiazole] returned a 50% inhibitory concentration (IC50) of 15 ± 0.3 µM.
The value for `CC(c1ccc(-c2ccccc2)c(F)c1)c1nnc(-c2cccc(C(F)(F)F)c2)o1` (stereo not drawn) [Compound 26, 2-(1-(2-Fluoro-[1,1′-biphenyl]-4-yl)ethyl)-5-(3-(trifluoromethyl)phenyl)-1,3,4-oxadiazole] was 12 ± 0.1 µM.
The value for `CC(c1ccc(-c2ccccc2)c(F)c1)c1nnc(-c2ccccc2N)o1` (stereo not drawn) [Compound 7, 2-(5-(1-(2-Fluoro-[1,1′-biphenyl]-4-yl)ethyl)-1,3,4-oxadiazol-2-yl) aniline] was 16 ± 0.1 µM; that for `CSc1ccc(-c2nnc(C(C)c3ccc(-c4ccccc4)c(F)c3)o2)cc1` (stereo not drawn) [Compound 27, 2-(1-(2-Fluoro-[1,1′-biphenyl]-4-yl)ethyl)-5-(4-(methylthio)phenyl)-1,3,4-oxadiazole] was 34 ± 2.4 µM.
The compound `COc1cc(-c2nnc(C(C)c3ccc(-c4ccccc4)c(F)c3)o2)ccc1Oc1ccccc1` (stereo not drawn) [Compound 19, 2-(1-(2-Fluoro-[1,1′-biphenyl]-4-yl)ethyl)-5-(3-methoxy-4-phenoxyphenyl)-1,3,4-oxadiazole] registered an IC50 of 16 ± 0.3 µM.
For the compound `COc1cc(-c2nnc(C(C)c3ccc(-c4ccccc4)c(F)c3)o2)ccc1F` (stereo not drawn) [Compound 13, 2-(4-Fluoro-3-methoxyphenyl)-5-(1-(2-fluoro-[1,1′-biphenyl]-4-yl)ethyl)-1,3,4-oxadiazole], the midpoint of inhibition, the IC50, lay at 16 ± 0.9 µM.
The value for `CC(c1ccc(-c2ccccc2)c(F)c1)c1nnc(-c2ccc([N+](=O)[O-])cc2)o1` (stereo not drawn) [Compound 16, 2-(1-(2-Fluoro-[1,1′-biphenyl]-4-yl)ethyl)-5-(4-nitrophenyl)-1,3,4-oxadiazole] was 13 ± 0.2 µM; that for `Cc1ccc(-c2nnc(C(C)c3ccc(-c4ccccc4)c(F)c3)o2)s1` (stereo not drawn) [Compound 30, 2-(1-(2-Fluoro-[1,1′-biphenyl]-4-yl)ethyl)-5-(5-methylthiophen-2-yl)-1,3,4-oxadiazole] was 12 ± 0.1 µM.
The value for `COc1cccc(OC)c1-c1nnc(C(C)c2ccc(-c3ccccc3)c(F)c2)o1` (stereo not drawn) [Compound 15, 2-(2,6-Dimethoxyphenyl)-5-(1-(2-fluoro-[1,1′-biphenyl]-4-yl)ethyl)-1,3,4-oxadiazole] was 31 ± 1.2 µM; that for `CC(c1ccc(-c2ccccc2)c(F)c1)c1nnc(-c2cccc([N+](=O)[O-])c2)o1` (stereo not drawn) [Compound 8, 2-(1-(2-Fluoro-[1,1′-biphenyl]-4-yl)ethyl)-5-(3-nitrophenyl)-1,3,4-oxadiazole] was 41 ± 1.2 µM.
The same measure for `CCOc1cc(-c2nnc(C(C)c3ccc(-c4ccccc4)c(F)c3)o2)ccc1OC` (stereo not drawn) [Compound 14, 2-(3-Ethoxy-4-methoxyphenyl)-5-(1-(2-fluoro-[1,1′-biphenyl]-4-yl)ethyl)-1,3,4-oxadiazole]: 35 ± 1.2 µM; for `CC(c1ccc(-c2ccccc2)c(F)c1)c1nnc(-c2cc([N+](=O)[O-])ccc2Cl)o1` (stereo not drawn) [Compound 11, 2-(2-Chloro-5-nitrophenyl)-5-(1-(2-fluoro-[1,1′-biphenyl]-4-yl)ethyl)-1,3,4-oxadiazole]: 41 ± 1.2 µM.

Source of the values: PMC10464598 (RSC Advances, 2023).
